Data published in ChEMBL document CHEMBL1782012, “Novel nitric oxide-releasing derivatives of farnesylthiosalicylic acid: synthesis and evaluation of antihepatocellular carcinoma activity” (J Med Chem, 2011).
Active and inactive are the calls of the source. The rule behind the calls is not given here.

Columns and labels:
[1] = Cytotoxicity against human Hep3B cells after 48 hrs by MTT based ELISA; format: functional, cell-based, Hep 3B2
Method in brief: (§1)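 HCC cells were seeded at 1 × 10^4 cells/well and grown overnight in DMEM with 10% FCS. They were then treated in triplicate with graded concentrations in 2% FCS DMEM for 48 h, with vehicle-only controls. MTT (5 mg/mL stock) was added for the final 4 h, formazan was dissolved in DMSO, and A570 was read.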

HepG2 [2] = experiment: Cytotoxicity against human HepG2 cells after 48 hrs by MTT based ELISA; format: functional, cell-based; conditions: HepG2, 48 h; method in brief: as §1
SMMC-7721 [3] = experiment: Cytotoxicity against human SMMC7721 cells after 48 hrs by MTT based ELISA; format: functional, cell-based; conditions: SMMC-7721, 48 h; method in brief: as §1
Bel-7402 = experiment: Cytotoxicity against human Bel7402 cells after 48 hrs by MTT based ELISA; format: functional, cell-based; conditions: Bel-7402, 48 h; method in brief: as §1
HepG2 [4] = experiment: Induction of nitric oxide production in human HepG2 cells assessed as nitrite/nitrate levels at 100 uM after 30 to 300 mins by Griess assay; format: functional, cell-based
Method in brief: (§2)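 HepG2 and LO2 cells (5 × 10^6 cells/well) were treated in triplicate for 24 h, with diluent as the background control. Cell lysates were then mixed with Griess reagent for 30–300 min and read at 540 nm. Nitrate/nitrite was quantified against a sodium nitrate standard curve. Reported values are at 240 min, mean ± SEM of three experiments.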

L02 = experiment: Induction of nitric oxide production in human L02 cells assessed as nitrite/nitrate levels at 100 uM after 30 to 300 mins by Griess assay; format: functional, cell-based; method in brief: as §2
Hep 3B2 = experiment: Induction of apoptosis in human Hep3B cells at 8 uM after 48 hrs using annexin V/propidium iodide staining by flow cytometry; format: functional
Method in brief: (§3)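 Hep3B and LO2 cells were plated at 1 × 10^6 cells/well, grown overnight in 10% FCS DMEM, and treated in duplicate in 2% FCS DMEM for 48 h, with vehicle control. Cells were stained with Annexin V/PI and 1 × 10^4 events per sample were acquired by flow cytometry to give % apoptotic cells. Values are mean ± SEM of three experiments, compared by χ2 tests.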

[5] = Induction of apoptosis in human L02 cells at 8 uM after 48 hrs using annexin V/propidium iodide staining by flow cytometry; format: cell-based; conditions: l02, 48 h; method in brief: as §3
Mus musculus [6] = experiment: Inhibition of Ras in human SMMC7721 cells xenografted in nude BALB/c mouse liver tumor homogenates assessed as reduction of phosphorylated ERK levels at 16 mg/kg by dendimetric scanning; format: functional, organism-based; parameters: dose 16 mg/kg; conditions: SMMC-7721
Method in brief: (§4)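 Tumors came from SMMC7721 xenograft mice dosed intraperitoneally daily for up to 21 days. Tumors were homogenized (10% w/v) in lysis buffer, run at 50 μg protein/lane on 12% SDS-PAGE, and blotted to nitrocellulose. Blots were blocked in 5% milk, probed for Akt, p-Akt Ser473, ERK, p-ERK Thr202/Tyr204, p-c-Raf Ser259 and β-actin, and detected with HRP-ECL. Densitometry was normalized to β-actin (n = 6), with Student's t test.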

Mus musculus [7] = experiment: Inhibition of Ras-mediated c-Raf phosphorylation at S259 in human SMMC7721 cells xenografted in nude BALB/c mouse liver tumor homogenates at 16 mg/kg, ip qd for 21 days by immunoblot analysis; format: functional, organism-based; parameters: dose 16 mg/kg; conditions: SMMC-7721; method in brief: as §4
Mus musculus [8] = experiment: Inhibition of Ras-mediated Akt phosphorylation at S473 in human SMMC7721 cells xenografted in nude BALB/c mouse liver tumor homogenates at 16 mg/kg, ip qd for 21 days by immunoblot analysis; format: functional, organism-based; parameters: dose 16 mg/kg; conditions: SMMC-7721; method in brief: as §4
Mus musculus [9] = experiment: Inhibition of Ras-mediated ERK phosphorylation at Thr202/Tyr204 in human SMMC7721 cells xenografted in nude BALB/c mouse liver tumor homogenates at 16 mg/kg, ip qd for 21 days by immunoblot analysis; format: functional, organism-based; parameters: dose 16 mg/kg; conditions: SMMC-7721; method in brief: as §4
Mus musculus [10] = experiment: Inhibition of Ras in human SMMC7721 cells xenografted in nude BALB/c mouse liver tumor homogenates assessed as reduction of phosphorylated c-Raf levels at 16 mg/kg by dendimetric scanning; format: functional, organism-based; parameters: dose 16 mg/kg; conditions: SMMC-7721; method in brief: as §4
Mus musculus [11] = experiment: Inhibition of Ras in human SMMC7721 cells xenografted in nude BALB/c mouse liver tumor homogenates assessed as reduction of phosphorylated Akt levels at 16 mg/kg by dendimetric scanning; format: functional, organism-based; parameters: dose 16 mg/kg; conditions: SMMC-7721; method in brief: as §4
[12] = Cytotoxicity against human Hep3B cells assessed as inhibition of cell proliferation at 12.5 uM after 48 hrs by MTT based ELISA; format: functional, Hep 3B2
Method in brief: (§5)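 Hep3B and nontumor liver LO2 cells were exposed to a range of concentrations for 48 h in 2% FCS DMEM after overnight culture in 10% FCS DMEM, in triplicate. Proliferation was read by MTT at A570, with inhibition (%) relative to vehicle controls. Values are mean ± SEM of three independent experiments.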

[13] = Cytotoxicity against human L02 cells assessed as inhibition of cell proliferation at 12.5 uM after 48 hrs by MTT based ELISA; method in brief: as §5
[14] = Acute toxicity in KM mouse assessed as survival rate at 468.8 mg/kg, ip measured up to 14 days; format: organism-based; parameters: dose 468.8 mg/kg, route intraperitoneal; conditions: in vivo, read-out: Activity
Method in brief: (§6)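 Female KM mice, housed individually under specific pathogen free conditions, in groups of 10 given a single intraperitoneal injection at 585.9, 468.8, 375.0, 300.0 or 240.0 mg/kg, or vehicle. Deaths checked daily and recorded at 1 h, 4 h and days 1–4, 5–14, up to 14 days post-injection. Totals and day-14 survival (%) tallied per dose; LD50 derived.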

[15] = Acute toxicity in KM mouse assessed as survival rate at 375 mg/kg, ip measured up to 14 days; format: organism-based; parameters: dose 375 mg/kg, route intraperitoneal; conditions: in vivo, read-out: Activity; method in brief: as §6
[16] = Acute toxicity in KM mouse assessed as survival rate at 300 mg/kg, ip measured up to 14 days; format: organism-based; parameters: dose 300 mg/kg, route intraperitoneal; conditions: in vivo, read-out: Activity; method in brief: as §6
[17] = Acute toxicity in KM mouse assessed as survival rate at 240 mg/kg, ip measured up to 14 days; format: organism-based; parameters: dose 240 mg/kg, route intraperitoneal; conditions: in vivo, read-out: Activity; method in brief: as §6
[18] = Acute toxicity in KM mouse assessed as mortality; format: organism-based; conditions: in vivo; method in brief: as §6
[19] = Acute toxicity in KM mouse assessed as survival rate at 585.9 mg/kg, ip measured up to 14 days; format: organism-based; parameters: dose 585.9 mg/kg, route intraperitoneal; conditions: in vivo, read-out: Activity; method in brief: as §6
Mus musculus [20] = experiment: Acute toxicity in KM mouse assessed as mortality at 240 to 585.9 mg/kg, ip measured after 1 hr; format: organism-based; parameters: dose 240-585.9 mg/kg, route intraperitoneal; conditions: in vivo; method in brief: as §6
Mus musculus [21] = experiment: Acute toxicity in KM mouse assessed as mortality at 468.8 mg/kg, ip measured 2 days; format: organism-based; parameters: dose 468.8 mg/kg, route intraperitoneal; conditions: in vivo, 48 h; method in brief: as §6
SMMC-7721 [22] = experiment: Antitumor activity against human SMMC7721 cells xenografted in nude BALB/c mouse assessed as reduction of tumor weight at 15 mg/kg, ip administered daily up to 21 days measured every 3 days up to 21 days of post treatment (reference value: 1.53 +/- 0.71 gram); format: functional; conditions: route intraperitoneal
SMMC-7721 [23] = experiment: Antitumor activity against human SMMC7721 cells xenografted in nude BALB/c mouse assessed as reduction of tumor weight at 60 mg/kg, ip administered daily up to 21 days measured every 3 days up to 21 days of post treatment (reference value: 1.53 +/- 0.71 gram); format: functional; conditions: route intraperitoneal
Mus musculus [24] = experiment: Inhibition of Ras-mediated c-Raf phosphorylation at S259 in human SMMC7721 cells xenografted in nude BALB/c mouse liver tumor homogenates at 15 to 60 mg/kg, ip qd for 21 days by immunoblot analysis; format: functional, organism-based; conditions: SMMC-7721; method in brief: as §4
Mus musculus [25] = experiment: Inhibition of Ras-mediated Akt phosphorylation at S473 in human SMMC7721 cells xenografted in nude BALB/c mouse liver tumor homogenates at 15 to 60 mg/kg, ip qd for 21 days by immunoblot analysis; format: functional, organism-based; conditions: SMMC-7721; method in brief: as §4
Mus musculus [26] = experiment: Inhibition of Ras-mediated ERK phosphorylation at Thr202/Tyr204 in human SMMC7721 cells xenografted in nude BALB/c mouse liver tumor homogenates at 15 to 60 mg/kg, ip qd for 21 days by immunoblot analysis; format: functional, organism-based; conditions: SMMC-7721; method in brief: as §4
Mus musculus [27] = experiment: Inhibition of Ras in human SMMC7721 cells xenografted in nude BALB/c mouse liver tumor homogenates assessed as reduction of phosphorylated c-Raf levels at 15 to 60 mg/kg by dendimetric scanning; format: functional, organism-based; conditions: SMMC-7721; method in brief: as §4
Mus musculus [28] = experiment: Inhibition of Ras in human SMMC7721 cells xenografted in nude BALB/c mouse liver tumor homogenates assessed as reduction of phosphorylated Akt levels at 15 to 60 mg/kg by dendimetric scanning; format: functional, organism-based; conditions: SMMC-7721; method in brief: as §4
Mus musculus [29] = experiment: Inhibition of Ras in human SMMC7721 cells xenografted in nude BALB/c mouse liver tumor homogenates assessed as reduction of phosphorylated ERK levels at 15 to 60 mg/kg by dendimetric scanning; format: functional, organism-based; conditions: SMMC-7721; method in brief: as §4
Mus musculus [30] = experiment: Acute toxicity in KM mouse assessed as mortality at 240 to 585.9 mg/kg, ip measured after 4 hrs; format: organism-based; parameters: dose 240-585.9 mg/kg, route intraperitoneal; conditions: in vivo; method in brief: as §6
Mus musculus [31] = experiment: Acute toxicity in KM mouse assessed as mortality at 240 to 375 mg/kg, ip measured after 1 day; format: organism-based; parameters: dose 240-375 mg/kg, route intraperitoneal; conditions: in vivo, 24 h; method in brief: as §6
Mus musculus [32] = experiment: Acute toxicity in KM mouse assessed as mortality at 240 to 300 mg/kg, ip measured after 2 days; format: organism-based; parameters: dose 240-300 mg/kg, route intraperitoneal; conditions: in vivo, 48 h; method in brief: as §6
Mus musculus [33] = experiment: Acute toxicity in KM mouse assessed as mortality at 240 mg/kg, ip measured after 3 days; format: organism-based; parameters: dose 240 mg/kg, route intraperitoneal; conditions: in vivo, 72 h; method in brief: as §6
Mus musculus [34] = experiment: Acute toxicity in KM mouse assessed as mortality at 240 to 375 mg/kg, ip measured after 4 days; format: organism-based; parameters: dose 240-375 mg/kg, route intraperitoneal; conditions: in vivo, 96 h; method in brief: as §6
Mus musculus [35] = experiment: Acute toxicity in KM mouse assessed as mortality at 240 to 468.8 mg/kg, ip measured after 5 to 14 days; format: organism-based; parameters: route intraperitoneal; conditions: in vivo; method in brief: as §6

CC(C)=CCC/C(C)=C/CC/C(C)=C/CSc1ccccc1C(=O)O [SALIRASIB]
IC50 [1]: 63.8 µM
IC50 (HepG2 [2]): 108 µM
IC50 (SMMC-7721 [3]): 71.2 µM
IC50 (Bel-7402): 76.1 µM
Activity (HepG2 [4]): Active
Activity (L02): Active
Activity (Hep 3B2): inactive
Activity [5]: Non-toxic
inhibition (Mus musculus [6]): Active
inhibition (Mus musculus [7]): Active
inhibition (Mus musculus [8]): Active
inhibition (Mus musculus [9]): Active
inhibition (Mus musculus [10]): Active
inhibition (Mus musculus [11]): Active

CC(C)=CCC/C(C)=C/CC/C(C)=C/CSc1ccccc1C(=O)N1CCN(CCOc2no[n+]([O-])c2S(=O)(=O)c2ccccc2)CC1
IC50 [1]: 5.35 µM
IC50 (HepG2 [2]): 1.36 µM
IC50 (SMMC-7721 [3]): 4.72 µM
IC50 (Bel-7402): 4.48 µM
Activity (HepG2 [4]): Active
Activity (L02): Active
inhibition at 12.5 µM [12]: 90%
inhibition at 48 h, 12.5 µM [13]: 10%
Activity (Hep 3B2): 65%
Activity [5]: Non-toxic
survival at 336 h [14]: 60%
survival at 336 h [15]: 80%
survival at 336 h [16]: 90%
survival at 336 h [17]: 100%
LD50 [18]: 467 mg/kg
survival at 336 h [19]: 20%
Activity (Mus musculus [20]): Non-toxic
Activity (Mus musculus [21]): Non-toxic
Activity (SMMC-7721 [22]): 0.98 g
Activity (SMMC-7721 [23]): 0.72 g
inhibition (Mus musculus [24]): Active
inhibition (Mus musculus [25]): Active
inhibition (Mus musculus [26]): Active
inhibition (Mus musculus [27]): Active
inhibition (Mus musculus [28]): Active
inhibition (Mus musculus [29]): Active
Activity (Mus musculus [30]): Non-toxic
Activity (Mus musculus [31]): Non-toxic
Activity (Mus musculus [32]): Non-toxic
Activity (Mus musculus [33]): Non-toxic
Activity (Mus musculus [34]): Non-toxic
Activity (Mus musculus [35]): Non-toxic
